Measurements as given in paper PMC11193445 (International Journal of Nanomedicine, 2024).

Tested on: MDA-MB-231 cells
Assay: Dox intracellular localization by confocal microscopy
Type: cell-based, human
Conditions: free Dox 7.5 µM, NF-Dox 50 µM (7.5 µM of Dox), 1 h, 37 °C
Summary of the method: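 MDA-MB-231 cells were seeded on coverslips at 5×10^4 cells/well and grown 24 h. They were exposed 1 h at 37 °C, washed twice in PBS, fixed 10 min in ice-cold 4% PFA, and mounted in DAPI-containing antifade. Intrinsic Dox fluorescence (RFP channel) and DAPI nuclei were imaged with a 63× oil objective. Images represent three separate experiments.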

COc1cccc2c1C(=O)c1c(O)c3c(c(O)c1C2=O)C[C@@](O)(C(=O)CO)C[C@@H]3O[C@H]1C[C@H](N)[C@H](O)[C@H](C)O1 [Dox, Doxorubicin]
Dox cellular uptake and localization (confocal, red fluorescence): not significant
